Screening data as filed in PubChem BioAssay.
A selection: hits, their analogues and other compounds. The true share with any hit is near 3.5%.
MrgX1 antag: human MrgX1 receptor antagonism, primary screen | MRGX1-HEK293 calcium flux, Fluo-4, BAM8-22 antagonism; stronger effect = lower value | B-score at 10 µM | Q96LB2 | AID 588676 | 310,000 tested, 1.3% active;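 active = calcium-response B-score plate-corrected more than 3 library SD below zero, starting fluorescence within 5 deviations, no agonist response on first addition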;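 also: peak minus trough fluorescence over baseline after final BAM8-22 challenge near maximal dose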
Target sequence (Q96LB2 whole entry, looked up): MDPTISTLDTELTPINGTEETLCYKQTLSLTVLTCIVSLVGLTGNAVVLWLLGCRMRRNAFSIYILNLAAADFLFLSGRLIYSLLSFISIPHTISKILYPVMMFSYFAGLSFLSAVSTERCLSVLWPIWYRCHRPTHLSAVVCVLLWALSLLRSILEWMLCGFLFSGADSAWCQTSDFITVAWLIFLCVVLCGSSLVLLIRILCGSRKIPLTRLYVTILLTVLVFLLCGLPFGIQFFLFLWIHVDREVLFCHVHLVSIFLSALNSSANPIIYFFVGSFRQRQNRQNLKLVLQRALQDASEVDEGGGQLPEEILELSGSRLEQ
RGS4 pot: potentiators or activators of RGS4 | HEK293 M3R/inducible RGS4, carbachol calcium flux Fluo4; stronger effect = lower value | AID 463111 | 310,000 tested, 0.92% active | B-score at 10 µM;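 active = B-score of the integrated calcium signal more than 4 SD below the library mean, with starting fluorescence not abnormally high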;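 also: negative B-score means reduced calcium response which marks RGS4 activation or potentiation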
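test system = M3R-expressing HEK293 line, RGS4 induced by doxycycline | probe or stimulus = carbachol at ECmax as muscarinic agonist stimulus | timing = dye loading 30 min 37 °C, buffer rest 30 min RT | signal = calcium dye Fluo4 fluorescence | evaluation = B score from integrated fluorescence ratio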
RGS4 block: inhibitors of human RGS4; HEK293 M3R/RGS4 inducible, Fluo-4 calcium flux; stronger effect = higher value; triggered by carbachol at its EC20; B-score at 10 µM; AID 463165; 310,000 tested, 0.45% active;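 active = B-score, a plate-corrected calcium signal, over three deviations above library mean, with baseline fluorescence within five deviations of library mean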;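 also: RGS4 expression induced by doxycycline in cells with stable M3 receptor; B-score is computed from the integrated fluorescence ratio over baseline after carbachol; higher B-score means a larger calcium signal and so more RGS4 inhibition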
Target sequence (P49798 whole entry, looked up): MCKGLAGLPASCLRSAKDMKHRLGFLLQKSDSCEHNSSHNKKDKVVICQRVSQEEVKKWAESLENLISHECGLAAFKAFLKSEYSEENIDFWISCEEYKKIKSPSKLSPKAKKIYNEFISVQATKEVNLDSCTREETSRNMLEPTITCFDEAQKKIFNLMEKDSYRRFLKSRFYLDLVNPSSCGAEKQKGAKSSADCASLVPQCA
MrgX1 PAM: human MrgX1 positive allosteric modulation, primary screen; Q96LB2; MrgX1-HEK293, Fluo-4 calcium flux, FDSS; stronger effect = higher value; B-score at 10 µM; 310,000 tested, 0.63% active; AID 588675;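 active = plate-corrected calcium response at least 3 library SD above typical, normal starting fluorescence, not activating the receptor alone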;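 also: compound read alongside a low EC10 to EC30 dose of BAM8-22 agonist; peak minus trough fluorescence over baseline measured at the second addition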
MrgX1 ag: human MrgX1 receptor agonism, primary screen; 310,000 tested, 0.44% active; B-score at 10 µM; MrgX1-HEK293 cells, Fluo-4 calcium fluorescence, agonist mode; stronger effect = higher value;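 active = calcium response B-score plate-corrected fluorescence ratio at least 3 library SD, with starting fluorescence B-score inside 5 SD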
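Test system: HEK293 cells stably expressing human MrgX1 receptor; Input: fifteen thousand cells per well; Dosing: compound delivered in addition one of three; Schedule: overnight seeding, then 1 h dark dye loading; Technique: Fluo-4 NW calcium fluorescence; Measure: B-scored fluorescence response ratio; Controls: positive and negative controls per plate.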
* hit, by the source's call; i = inactive; nt = no result shown.

SMILES	MrgX1 antag	RGS4 pot	RGS4 block	MrgX1 PAM	MrgX1 ag
O=[N+]([O-])c1ccc(C2CCCC/C2=N/OCc2ccccc2F)c([N+](=O)[O-])c1 (stereo not drawn)	i	-7.7*	i	i	i
COc1ccccc1OCCCCN1CCN(C(c2ccccc2)c2ccccc2)CC1	i	-8.1*	i	i	i
COc1cc(=O)[nH]c(SCC(=O)Nc2ccc3ccccc3c2)n1	i	i	i	i	i
Cc1nn(-c2ccccc2)c(C)c1/C=N/NC(=O)c1cc(-c2cccs2)[nH]n1	i	i	i	i	i
COc1ccc(N2CCN(Cc3cc(=O)c(OCC(=O)Nc4ccccc4)co3)CC2)cc1	i	i	i	i	i
Nc1[nH]c2cc([N+](=O)[O-])ccc2c1-c1ccccn1	-7.6*	i	i	i	i
CSc1ccc(CN(C)C(=O)C(Cc2ccccc2)NC(=O)c2ccccc2)cc1 (stereo not drawn)	i	-7.3*	i	i	i
CSc1cccc(NC(=S)N(CCC(C)C)C2CCN(C(C)=O)CC2)c1	i	i	i	i	i
O=c1oc2ccccc2nc1/C=C(O)/C=C\c1ccccc1	i	i	i	8.6*	i
COc1ccc(C(=O)/C=C/c2cc(OC)c(O)c(OC)c2)c(F)c1	i	i	i	i	30*
O=C(O)c1ccc(N2C(=O)/C(=C/c3ccc(-c4ccc([N+](=O)[O-])cc4)o3)C=C2c2ccccc2)cc1	i	-7*	i	i	i
CCC1SC(CC)C(=O)N(CC(=O)Nc2ccc3c(c2)OCO3)C1=O (stereo not drawn)	i	i	i	i	i
c1ccc(-c2nc(-n3nc4ccccc4n3)nc3ccccc23)cc1	i	-7.2*	i	i	i
CN(C(=S)Nc1ccc(SC(F)F)cc1)C(c1ccccc1)c1ccccc1	i	-7.4*	i	i	i
CN(C)NC(=S)Nc1ccc(Cl)cc1	-6*	i	i	i	i
CC(=O)Nc1ccccc1OCC(=O)c1cc(C)n(Cc2cccs2)c1C	i	i	i	i	48*
Cc1ccc(CN(Cc2cc3cccc(C)c3[nH]c2=O)C(=S)NCCCN(C)C)cc1	i	i	i	9.7*	i
CCCCCCCCC[n+]1cccc2c3ccccc3ccc21	i	-8.6*	i	i	i
CCOc1ccc(N2C(=O)CC(Sc3ncccn3)C2=O)cc1 (stereo not drawn)	i	i	i	i	i
Cc1cc2oc(=O)cc(CN(C)Cc3ccccc3F)c2cc1Cl	i	-7*	i	i	i
COc1cccc(CNc2ncnc3cc(OC)c(OC)cc23)c1	i	i	i	i	i
COC(=O)C(=C/C(C)=C/c1cccnc1)C(=O)OC	i	i	i	i	i
Cc1cc(N=Nc2c(O)c3ccccc3[nH]c2=O)ccc1N=Nc1ccc(C(=O)N(C)C)cc1	nt	-7.8*	i	nt	nt
Cc1ccccc1/C=C/c1nc2ccccc2c(=O)n1CCc1ccccc1	i	i	i	i	i
NC(=O)C1CC(=O)N(CCc2ccc(F)cc2)C1 (stereo not drawn)	i	i	i	i	i
SMILES	MrgX1 antag	RGS4 pot	RGS4 block	MrgX1 PAM	MrgX1 ag
CC(=O)Oc1cccc(/C=c2\sc3nc(-c4ccco4)nn3c2=O)c1	i	i	i	i	i
c1ccc(-c2nc(N3CCN(c4ccccc4)CC3)nc(-n3ccnc3)n2)cc1	i	i	i	i	i
CCN(C(=O)Cc1c(C(=O)O)n(C)c2ccccc12)c1cc(OC)ccc1OC	i	i	i	i	i
O/C(=C\c1nc2ccccc2nc1/C=C(\O)c1ccccc1)c1ccccc1	i	i	i	14*	i
O=C1CCCCCCC1Sc1ccccc1[N+](=O)[O-] (stereo not drawn)	i	i	i	15*	i
BrC(/C=C\c1ccccc1)=N/Nc1nc(N2CCOCC2)nc(N2CCOCC2)n1	-8*	i	i	i	i
O=C1c2cccc3c([N+](=O)[O-])ccc(c23)C(=O)N1O	-8.6*	i	i	i	i
Cc1ccc(-c2[nH]c3ccccc3c2SCCN)cc1	i	i	i	i	i
Cc1cc(-c2cccs2)n[nH]1	i	i	i	i	i
COCCNC(=O)C1(C)C=CC2(CCCCC2)N1C(=O)c1ccccc1 (stereo not drawn)	i	i	i	i	i
O=C(CSc1nncc2ccccc12)Nc1ccc(C(=O)O)cc1	i	i	i	i	i
CC[n+]1c(/C=C/Nc2ccccc2)oc2ccc(OC)cc21	-7.4*	i	i	i	i
Cc1cc(Br)ccc1OCCCCN1CCCCC1	i	-7*	i	i	i
CC12COC3(C(=O)Nc4ccc([N+](=O)[O-])cc4)CC1CCC32C (stereo not drawn)	i	i	i	8.4*	i
O=C1CCCc2oc3c(cc(NS(=O)(=O)c4ccc5c6c(cccc46)C(=O)N5)c4ccccc43)c21	i	i	i	7*	i
Cc1cc(Nc2ccccc2)nc(N2CCN(C(=O)c3ccc4c(c3)OCO4)CC2)n1	i	i	i	i	i
Cc1ccc(NS(=O)(=O)c2cc([N+](=O)[O-])ccc2N/N=C/c2sc(N3CCOCC3)nc2-c2ccccc2)c(C)c1	-9.4*	i	i	i	i
Cc1ccc(N2CCN(S(=O)(=O)c3ccc4c(c3)NC(=O)C(C)C(=O)N4)CC2C)cc1 (stereo not drawn)	-7.6*	i	i	i	i
O=[N+]([O-])c1cc([N+](=O)[O-])c(Oc2ccc(Cl)c3cccnc23)cc1NN1CCCCC1	i	i	i	i	i
CCc1cc(=O)oc2cc(OC(=O)CN3C(=O)NC4(CCCC4)C3=O)ccc12	-6.9*	i	i	i	i
Cc1cc(C)c2nc(N3C(=O)C(O)=C(C(=O)c4ccco4)C3c3ccco3)sc2c1 (stereo not drawn)	i	-7.9*	i	i	i
O=c1c(-c2nc3ccccc3o2)c2oc3ccccc3n2c2ccccc12	nt	-9.6*	i	nt	nt
CN(C)CCCN(C(=O)c1ccc(S(=O)(=O)N(C)C2CCCCC2)cc1)c1nc2ccc(F)cc2s1	i	i	i	i	i
Cc1ccc(CNC(=O)CCS(=O)(=O)Cc2ccc(C)cc2)cc1	i	i	i	i	i
CCCCCCCCCCOC(=O)Cn1c(COc2cccc(C)c2)[n+](C)c2ccccc21	-5.9*	-8.5*	i	i	i
